Measurements reported in ChEMBL document CHEMBL1154050, “Design, synthesis and hypolipidemic activity of novel 2-(naphthalen-2-yloxy)propionic acid derivatives as desmethyl fibrate analogs” (2009).
Calls of active or inactive are those of the source. The rule behind the calls is not given here.

Assays:
Type in all cases: functional
Rattus norvegicus [1] = experiment: Antihyperlipidemic activity in high-cholesterol diet fed Wistar albino rat model assessed as increase in serum HDL level at 20 mg/kg, po
Method in brief: (§1)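 Adult male rats given high cholesterol diet (2% cholesterol, 1% cholic acid) for 14 days, dosed orally at 20 mg/kg in 0.5% CMC on days 8–14. Normal-chow and HCD vehicle controls were included, n=6 per group. After a 12 h fast on day 14, tail blood was taken under mild ether anesthesia. Serum TC, TG and HDL were measured by kit spectrophotometry, and LDL was calculated by Friedewald's formula. Values are percent change versus the HCD control.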

Rattus norvegicus [2] = experiment: Antihyperlipidemic activity in high-cholesterol diet fed Wistar albino rat model assessed as reduction in serum LDL level at 20 mg/kg, po; method in brief: as §1
Rattus norvegicus [3] = experiment: Antihyperlipidemic activity in high-cholesterol diet fed Wistar albino rat model assessed as reduction in serum total cholesterol level at 20 mg/kg, po; design: scale not given: the % may be the effect or the level left; method in brief: as §1
Rattus norvegicus [4] = experiment: Antihyperlipidemic activity in high-cholesterol diet fed Wistar albino rat model assessed as ratio of LDL level to HDL level at 20 mg/kg, po
Method in brief: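 The ratio was calculated from group mean LDL and mean HDL. It used the HCD rat model (2% cholesterol, 1% cholic acid, 14 days), oral dosing at 20 mg/kg in 0.5% CMC on days 8–14, and n=6. Serum was taken from tail blood after a 12 h fast. HDL was measured by kit and LDL was derived by Friedewald's formula.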

Rattus norvegicus [5] = experiment: Antihyperlipidemic activity in high-cholesterol diet fed Wistar albino rat model assessed as reduction in serum triglyceride level at 20 mg/kg, po; design: scale not given: the % may be the effect or the level left; method in brief: as §1

Which Activity (Rattus norvegicus [1]) does the source give for `CC(Oc1ccc2ccccc2c1)C(=O)O` (centres undefined) here?
Its Activity is “Active”.

And the Activity (Rattus norvegicus [2])?
Its Activity is “Active”.

Which Activity (Rattus norvegicus [3]) does the source give for `CC1=NN(C(=O)C(C)Oc2ccc3ccccc3c2)C(=O)C1` (centres undefined) here?
The Activity was 15.89%.

And the Activity (Rattus norvegicus [1])?
The Activity was “Active”.

And the Activity (Rattus norvegicus [2])?
The Activity was 21.74%.

And the Ratio (Rattus norvegicus [4])?
The Ratio was 4.54.

With `CCn1c(C(C)Oc2ccc3ccccc3c2)n[nH]c1=S` (centres undefined) as the compound, how does the Activity (Rattus norvegicus [3]) read?
The Activity was “inactive”.

And the Activity (Rattus norvegicus [5])?
Its Activity is 20.88%.

What about the Activity (Rattus norvegicus [1]) of the same compound?
The Activity was 48.25%.

And the Activity (Rattus norvegicus [2])?
The Activity was “Active”.

What about the Ratio (Rattus norvegicus [4]) of the same compound?
Its Ratio is 3.61.

Which Activity (Rattus norvegicus [3]) does the source give for `CC(Oc1ccc2ccccc2c1)c1n[nH]c(=S)o1` (centres undefined) here?
Its Activity is 16.18%.

What about the Activity (Rattus norvegicus [5]) of the same compound?
The Activity was 26.78%.

What about the Activity (Rattus norvegicus [1]) of the same compound?
The Activity was 55.42%.

And the Activity (Rattus norvegicus [2])?
The Activity was 19.58%.

What about the Ratio (Rattus norvegicus [4]) of the same compound?
The Ratio was 3.29.

With `COc1ccc(/C=N/NC(=O)C(C)Oc2ccc3ccccc3c2)cc1` (centres undefined) as the compound, how does the Activity (Rattus norvegicus [3]) read?
Its Activity is “inactive”.

What about the Activity (Rattus norvegicus [1]) of the same compound?
Its Activity is “Active”.

And the Ratio (Rattus norvegicus [4])?
Its Ratio is 5.4.

With `CC(C)=NNC(=O)C(C)Oc1ccc2ccccc2c1` (centres undefined) as the compound, how does the Activity (Rattus norvegicus [3]) read?
Its Activity is “inactive”.

What about the Activity (Rattus norvegicus [1]) of the same compound?
Its Activity is “Active”.

What about the Ratio (Rattus norvegicus [4]) of the same compound?
Its Ratio is 6.1.

For `CCSc1nnc(C(C)Oc2ccc3ccccc3c2)n1-c1ccccc1` (centres undefined), which Activity (Rattus norvegicus [3]) is on record?
The Activity was 19.44%.

And the Activity (Rattus norvegicus [5])?
The Activity was 19.07%.

And the Activity (Rattus norvegicus [1])?
Its Activity is 51.21%.

And the Activity (Rattus norvegicus [2])?
Its Activity is 19.15%.

And the Ratio (Rattus norvegicus [4])?
The Ratio was 3.4.

How did the Activity (Rattus norvegicus [3]) turn out when `CC(Oc1ccc2ccccc2c1)C(=O)N1N=C(c2ccccc2)CC1(O)c1ccccc1` (centres undefined) was run?
Its Activity is “inactive”.

And the Activity (Rattus norvegicus [5])?
Its Activity is “inactive”.

What about the Activity (Rattus norvegicus [1]) of the same compound?
The Activity was 49.73%.

What about the Ratio (Rattus norvegicus [4]) of the same compound?
Its Ratio is 3.99.

Which Activity (Rattus norvegicus [3]) does the source give for `CC(Oc1ccc2ccccc2c1)C(=O)N/N=C/c1ccc([N+](=O)[O-])cc1` (centres undefined) here?
The Activity was “inactive”.

And the Activity (Rattus norvegicus [5])?
The Activity was “inactive”.

What about the Activity (Rattus norvegicus [1]) of the same compound?
Its Activity is “Active”.

What about the Ratio (Rattus norvegicus [4]) of the same compound?
The Ratio was 4.74.

How did the Activity (Rattus norvegicus [3]) turn out when `C=CCNC(=S)NNC(=O)C(C)Oc1ccc2ccccc2c1` (centres undefined) was run?
Its Activity is “inactive”.

And the Activity (Rattus norvegicus [1])?
Its Activity is “Active”.

What about the Ratio (Rattus norvegicus [4]) of the same compound?
Its Ratio is 8.16.

Which results are given for `CCSc1nnc(C(C)Oc2ccc3ccccc3c2)n1CC` (centres undefined)?
Activity (Rattus norvegicus [3]): inactive; Activity (Rattus norvegicus [5]): inactive; Activity (Rattus norvegicus [1]): Active; Activity (Rattus norvegicus [2]): Active; Ratio (Rattus norvegicus [4]): 4.5

Which Activity (Rattus norvegicus [3]) does the source give for `Cc1ccc(C)c(OCCCC(C)(C)C(=O)O)c1` [GEMFIBROZIL] here?
The Activity was 4.68%.

And the Activity (Rattus norvegicus [5])?
The Activity was 22.23%.

And the Activity (Rattus norvegicus [1])?
The Activity was 25.18%.

What about the Ratio (Rattus norvegicus [4]) of the same compound?
Its Ratio is 4.81.

Which results are given for `CCNC(=S)NNC(=O)C(C)Oc1ccc2ccccc2c1` (centres undefined)?
Activity (Rattus norvegicus [3]): inactive; Activity (Rattus norvegicus [1]): Active; Ratio (Rattus norvegicus [4]): 6.71

How did the Activity (Rattus norvegicus [3]) turn out when `CC(Oc1ccc2ccccc2c1)C(=O)NNC(=S)Nc1ccccc1` (centres undefined) was run?
The Activity was “inactive”.

What about the Activity (Rattus norvegicus [1]) of the same compound?
The Activity was “Active”.

What about the Ratio (Rattus norvegicus [4]) of the same compound?
The Ratio was 5.7.

What does the source list for `COc1ccc(NC(=O)C(C)Oc2ccc3ccccc3c2)cc1` (centres undefined)?
Activity (Rattus norvegicus [3]): inactive; Activity (Rattus norvegicus [1]): Active; Ratio (Rattus norvegicus [4]): 5.19

With `CC(Oc1ccc2ccccc2c1)c1n[nH]c(=S)n1-c1ccccc1` (centres undefined) as the compound, how does the Activity (Rattus norvegicus [3]) read?
Its Activity is “inactive”.

And the Activity (Rattus norvegicus [5])?
The Activity was “inactive”.

What about the Activity (Rattus norvegicus [1]) of the same compound?
Its Activity is 47.78%.

And the Activity (Rattus norvegicus [2])?
Its Activity is “Active”.

What about the Ratio (Rattus norvegicus [4]) of the same compound?
The Ratio was 3.75.

With `C/C(=N\NC(=O)C(C)Oc1ccc2ccccc2c1)c1ccc(Br)cc1` (centres undefined) as the compound, how does the Activity (Rattus norvegicus [3]) read?
The Activity was “inactive”.

What about the Activity (Rattus norvegicus [1]) of the same compound?
Its Activity is “Active”.

And the Ratio (Rattus norvegicus [4])?
Its Ratio is 6.04.
